Reference: publication PMC9075995 (RSC Advances, 2019)
Converted amounts (≈) assume the structure as drawn. Like-named read-outs stand apart in the source and are kept apart here.

Assays:
[1] = tested on: P. vulgaris ATCC 8427; test: MIC and MBC by broth microdilution, subculture on agar; format: cell-based, Proteus vulgaris; details: for MBC/MFC: P. vulgaris ATCC 8427, second line per compound, subculture on agar 24 h, 37 °C; for MIC: Proteus vulgaris, ATCC8427
Summary of the method: (§1)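 EUCAST broth microdilution used Mueller-Hinton broth for bacteria and phenol-red-free RPMI-1640 for Candida. Test compound ran at a final 31.2–1000 μg ml−1, from 80 mg ml−1 DMSO stocks, with DMSO ≤1.25%. […] For MBC/MFC, 10 μl from the MIC, 2× and 4× MIC wells was plated on agar for 24 h at 37 °C. Done in duplicate, 2 sets.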

[2] = tested on: C. albicans ATCC 10231; test: MIC and MFC by broth microdilution, subculture on agar; format: cell-based, Candida albicans; details: for MBC/MFC: C. albicans ATCC 10231, second line per compound, subculture on agar 24 h, 37 °C; for MIC: Candida albicans, ATCC10231
Summary of the method: as §1

[3] = tested on: Supercoiled plasmid pUC57 DNA; test: Cleavage of pUC57 DNA, agarose gel electrophoresis; format: biochemical; details: 37 °C, 24 h, pH 7.2, gel electrophoresis
Summary of the method: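 Supercoiled pUC57 plasmid (4634 bp) in 10 mM Tris–HCl/50 mM NaCl, pH 7.2, was incubated with the test compound (50, 100, 200, 300, 400 μM) at 37 °C for 24 h. Samples ran on 1% agarose at 75 V in TAE, were stained with Midori green and imaged under UV. Band intensities gave the fraction of each DNA form. Control was DNA with matching DMSO in buffer. Done in triplicate.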

[4] = tested on: E. faecalis ATCC 29212; test: MIC and MBC by broth microdilution, subculture on agar; format: cell-based, Enterococcus faecalis; details: for MBC/MFC: second line per compound, subculture on agar 24 h, 37 °C; for MIC: Enterococcus faecalis, ATCC29212
Summary of the method: as §1

[5] = tested on: HL-60 (leukemia promyelocytic); test: Anticancer activity, MTT assay; format: cell-based, human; details: for anticancer activity in words: HL-60; for IC50: Homo sapiens, HL-60, 48 h, read-out: Cell culture IC50
Summary of the method: (§2)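 Human leukaemia (HL-60, NALM-6) or melanoma (WM-115) cells were exposed to the test compound for 46 h, then given MTT for a further 2 h. Fresh DMSO stocks were diluted in complete medium, with DMSO ≤0.2%. Untreated cells served as control. IC50 was taken from concentration–response curves, as mean ± SD of 4 experiments.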

[6] = tested on: S. aureus ATCC 29213; test: MIC and MBC by broth microdilution, subculture on agar; format: cell-based, Staphylococcus aureus; details: for MBC/MFC: S. aureus ATCC 29213, second line per compound, subculture on agar 24 h, 37 °C; for MIC: Staphylococcus aureus, ATCC29213
Summary of the method: as §1

[7] = tested on: NALM-6 (leukemia lymphoblastic); test: Anticancer activity, MTT assay; format: cell-based, human; details: for anticancer activity in words: NALM-6; for IC50: Homo sapiens, NALM-6, 48 h, read-out: Cell culture IC50
Summary of the method: as §2

[8] = tested on: human foreskin fibroblasts HFF-1 (ATCC-SCRC-1041); test: Cytotoxicity on normal fibroblasts, MTT reduction assay; format: cell-based; details: for metabolic activity higher than untreated control cells: HFF-1, low concentrations 3.9–31.2 μM
Summary of the method: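 HFF-1 fibroblasts were seeded at 1 × 10^5/well in DMEM with 15% FCS and pen/strep and grown 48 h (37 °C, 5% CO2). They were exposed 24 h to the test compound (25 mM DMSO stocks; final 3.9–500 μM). Cells were washed and given MTT (1.5 mg ml−1) for 2 h. Formazan was dissolved overnight in 20% SDS in DMF/water and read at 550 nm. Viability is relative to 2% DMSO control; IC50 came from trend-line equations. Two experiments, duplicates each.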

[9] = tested on: WM-115 (human melanoma); test: Anticancer activity, MTT assay; format: cell-based; details: for IC50: Homo sapiens, WM-115, 48 h, read-out: Cell culture IC50
Summary of the method: as §2

[10] = tested on: S. epidermidis ATCC 12228; test: MIC and MBC by broth microdilution, subculture on agar; format: cell-based, Staphylococcus epidermidis; details: for MIC: Staphylococcus epidermidis, ATCC12228
Summary of the method: as §1

[11] = tested on: P. aeruginosa ATCC 25619; test: as above; format: cell-based; details: Pseudomonas aeruginosa, ATCC25619
Summary of the method: as §1

[12] = tested on: HL-60 (leukemia promyelocytic); details: read-out: Cell culture IC50; HL-60, referential compounds; cited from earlier work
[13] = tested on: WM-115 (human melanoma); details: read-out: Cell culture IC50; WM-115, referential compounds; cited from earlier work
[14] = tested on: NALM-6 (leukemia lymphoblastic); details: read-out: Cell culture IC50; NALM-6, referential compounds; cited from earlier work

| Compound | MBC/MFC [1] [µg/mL] | MBC/MFC [2] [µg/mL] | effect on supercoiled plasmid DNA (cleavage of Form I) [3] | MBC/MFC ([4]; E. faecalis ATCC 29212) [µg/mL] | MBC/MFC [6] [µg/mL] | MIC [1] [µg/mL] | MIC [2] [µg/mL] | MIC [4] [µg/mL] | IC50 [5] [µM] | MIC [10] [µg/mL] | MIC [11] [µg/mL] | MIC [6] [µg/mL] | IC50 [7] [µM] | IC50 [9] [µM] | other results |
| --- | --- | --- | --- | --- | --- | --- | --- | --- | --- | --- | --- | --- | --- | --- | --- |
| [(η^6-p-cymene)Ru(1-[amino(thioxo)methyl]-5-hydroxy-3-methyl-1H-pyrazole) Cl2 [Compound 2d] | 1000 | >1000 | cleavage the DNA Form I into Form II and Form III | 1000 | 500 | – | – | – | – | – | – | – | – | – | anticancer activity in words [5]: inactive; anticancer activity in words [7]: inactive; viability of HFF-1 cells ([8]; HFF-1, 24 h, over tested range 3.9–500 μM): ≥ 80%; activity stronger than cisplatin (fold, from IC50 values) ([9]; WM-115): above 2 fold |
| NC(=S)n1nc(-c2ccccc2)cc1O [Compound 1c, 1-[amino(thioxo)methyl]-5-hydroxy-3-phenyl-1H-pyrazole] | >1000 | >1000 | – | >1000 | >1000 | > 1000 | > 1000 | 500 (≈ 2.28 mM) | 618 ± 32 | 62.5 (≈ 0.285 mM) | > 1000 | 1000 (≈ 4.56 mM) | 152 ± 26.7 | 752 ± 118 | – |
| [(η^6-p-cymene)Ru(1-[amino(thioxo)methyl]-3,5-diethyl-1H-pyrazole)Cl2 [Compound 2b] | >1000 | – | cleavage the DNA Form I into Form II and Form III | 62.5 | 125 | – | – | – | – | – | – | – | – | – | metabolic activity higher than untreated control cells [8]: 39–45% |
| Cc1ccc(C(C)C)cc1.Cc1ccc(C(C)C)cc1.[Cl][Ru][Cl].[Cl][Ru][Cl] [Dimer, dichloro(p-cymene)ruthenium(II)dimer, reference compound] | >1000 | >1000 | no effect | >1000 | >1000 | – | – | – | – | – | – | – | – | – | anticancer activity in words [5]: inactive; anticancer activity in words [7]: inactive; anticancer activity in words ([9]; WM-115): inactive |
| CCc1cc(CC)n(C(N)=S)n1 [Compound 1b, 1-[amino(thioxo)methyl]-3,5-diethyl-1H-pyrazole] | 1000 (≈ 5.46 mM) | 1000 (≈ 5.46 mM) | did not affect the DNA | >1000 | >1000 | 1000 (≈ 5.46 mM) | 1000 (≈ 5.46 mM) | > 1000 | 506 ± 47.1 | > 1000 | > 1000 | 1000 (≈ 5.46 mM) | 469 ± 44.4 | 481 ± 39.4 | – |
| N.N.O=C([O-])C1(C(=O)[O-])CCC1.[Pt+2] [Carboplatin] | – | – | – | – | – | – | – | – | – | – | – | – | – | – | IC50 [12]: 4.3 ± 1.3 µM; IC50 [13]: 422 ± 50.2 µM; IC50 [14]: 0.7 ± 0.2 µM |
| Cc1cc(O)n(C(N)=S)n1 [Compound 1d, 1-[amino(thioxo)methyl]-5-hydroxy-3-methyl-1H-pyrazole] | >1000 | >1000 | did not affect the DNA | >1000 | >1000 | > 1000 | > 1000 | 250 (≈ 1.59 mM) | 779 ± 125 | 250 (≈ 1.59 mM) | > 1000 | 1000 (≈ 6.36 mM) | 615 ± 60.9 | 90.9 ± 10.2 | – |
| Cc1cc(C)n(C(N)=S)n1.Cc1ccc(C(C)C)cc1.[Cl][Ru][Cl] [Compound 2a] | >1000 | – | no influence | 125 | 125 | – | – | – | – | – | – | – | – | – | metabolic activity higher than untreated control cells [8]: 39–45% |
| Cc1cc(C)n(C(N)=S)n1 [Compound 1a, 1-[amino(thioxo)methyl]-3,5-dimethyl-1H-pyrazole] | >1000 | >1000 | did not affect the DNA | >1000 | >1000 | > 1000 | > 1000 | > 1000 | 584 ± 84.3 | > 1000 | > 1000 | > 1000 | 569 ± 21.9 | > 1000 | – |
| N.N.[Cl][Pt][Cl] [Cisplatin] | – | – | – | – | – | – | – | – | – | – | – | – | – | – | IC50 [12]: 0.8 ± 0.1 µM; IC50 [13]: 18.2 ± 4.3 µM; IC50 [14]: 0.7 ± 0.3 µM |
| [(η^6-p-cymene)Ru(1-[amino(thioxo)methyl]-5-hydroxy-3-phenyl-1H-pyrazole)Cl2 [Compound 2c] | >1000 | >1000 | no influence | <31.2 | 62.5 | – | – | – | – | – | – | – | – | – | activity (MIC) stronger than ligand 1c ([4]; E. faecalis ATCC 29212): > 16 fold; activity (MIC) stronger than ligand 1c ([10]; S. epidermidis ATCC 12228): more than 2 fold |
